The results in this text go back to ChEMBL document CHEMBL2157910, “Structure-activity relationship studies of 4-benzyl-1H-pyrazol-3-yl β-d-glucopyranoside derivatives as potent and selective sodium glucose co-transporter 1 (SGLT1) inhibitors with therapeutic activity on postprandial hyperglycemia” (Bioorg Med Chem, 2012).

Converted amounts (≈) assume the structure as drawn.

Series [1] is described as follows: Metabolic stability of the compound in rat intestinal microsomes assessed as compound remaining at 50 uM after 60 mins. Conditions: intestinal microsomes, read-out: Stability. It is filed as ADME, Intestine. The gist of the method: (§1)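 50 µM final compound incubated at 37 °C with 0.8 mg/mL rat intestinal microsomes, 1 mg/mL NADPH, 50 mM ammonium acetate (pH 5.0) and 10 mM MgCl2. Levels measured by LC–MS at 0, 30 and 60 min; reported as % remaining relative to 0 min.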

Series [2] has as its target T1, Sodium/glucose cotransporter 2 (Homo sapiens, UniProt P31639).
T1 sequence (P31639 whole entry): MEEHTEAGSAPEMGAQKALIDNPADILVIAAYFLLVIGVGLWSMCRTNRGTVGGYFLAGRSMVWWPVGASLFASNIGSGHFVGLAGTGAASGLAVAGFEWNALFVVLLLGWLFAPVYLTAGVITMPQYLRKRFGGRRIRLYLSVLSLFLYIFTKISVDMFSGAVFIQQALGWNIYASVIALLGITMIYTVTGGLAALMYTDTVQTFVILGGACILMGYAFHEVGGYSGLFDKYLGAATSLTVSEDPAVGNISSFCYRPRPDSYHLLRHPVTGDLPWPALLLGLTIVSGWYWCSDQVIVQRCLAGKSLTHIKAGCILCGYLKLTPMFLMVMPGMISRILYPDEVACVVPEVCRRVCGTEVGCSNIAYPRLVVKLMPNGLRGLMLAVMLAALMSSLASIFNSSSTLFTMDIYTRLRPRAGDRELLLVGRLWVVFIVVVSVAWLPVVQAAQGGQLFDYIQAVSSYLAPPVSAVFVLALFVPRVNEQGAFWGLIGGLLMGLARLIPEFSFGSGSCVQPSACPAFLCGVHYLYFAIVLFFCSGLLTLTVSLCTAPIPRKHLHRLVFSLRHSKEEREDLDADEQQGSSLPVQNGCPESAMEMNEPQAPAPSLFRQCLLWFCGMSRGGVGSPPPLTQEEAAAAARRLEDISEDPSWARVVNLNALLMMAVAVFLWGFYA
Description: Inhibition of human SGLT2 expressed in COS7 cells assessed as reduction of [14C]-AMG uptake. It counts as cell-based, COS-7.

Series [3] has as its system Rattus norvegicus. Description: Toxicity in Wistar rat assessed as overnight urinary glucose excretion at 10 mg/kg, po. It is filed as organism-based, Urine. Set-up: dose 10 mg/kg, route oral. To be noted: in vivo. The gist of the method:
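Male Wistar rats (8 weeks) in metabolic cages, fasted 08:00 to next morning. At 16:00 they received 10 mg/kg orally in 0.5% CMC or vehicle, and urine was collected until 08:00. Urine glucose by glucose oxidase; n = 5; F-test then Student's t or Welch's test versus vehicle.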

The test system of series [4] is Rattus norvegicus. As to the kind of experiment: Toxicity in Wistar rat streptozotocin-nicotinamide-induced diabetic model assessed as diarrhea at 1 to 10 mg/kg, po. It counts as organism-based. Set-up: dose 1-10 mg/kg, route oral. Conditions: in vivo.
A short description of series [5]: Metabolic stability of the compound in rat intestinal microsomes assessed as compound remaining at 50 uM after 30 mins. It counts as ADME, Intestine. Conditions: intestinal microsomes, read-out: Stability. Put shortly: as §1
Series [6] concerns Rattus norvegicus. Description: Toxicity in Wistar rat streptozotocin-nicotinamide-induced diabetic model assessed as soft feces at 1 to 10 mg/kg, po. It counts as organism-based. Also noted: dose 1-10 mg/kg, route oral. Conditions: in vivo.
Series [7] deals with T2, Sodium/glucose cotransporter 1 (Rattus norvegicus, UniProt P53790).
T2 sequence (P53790 whole entry): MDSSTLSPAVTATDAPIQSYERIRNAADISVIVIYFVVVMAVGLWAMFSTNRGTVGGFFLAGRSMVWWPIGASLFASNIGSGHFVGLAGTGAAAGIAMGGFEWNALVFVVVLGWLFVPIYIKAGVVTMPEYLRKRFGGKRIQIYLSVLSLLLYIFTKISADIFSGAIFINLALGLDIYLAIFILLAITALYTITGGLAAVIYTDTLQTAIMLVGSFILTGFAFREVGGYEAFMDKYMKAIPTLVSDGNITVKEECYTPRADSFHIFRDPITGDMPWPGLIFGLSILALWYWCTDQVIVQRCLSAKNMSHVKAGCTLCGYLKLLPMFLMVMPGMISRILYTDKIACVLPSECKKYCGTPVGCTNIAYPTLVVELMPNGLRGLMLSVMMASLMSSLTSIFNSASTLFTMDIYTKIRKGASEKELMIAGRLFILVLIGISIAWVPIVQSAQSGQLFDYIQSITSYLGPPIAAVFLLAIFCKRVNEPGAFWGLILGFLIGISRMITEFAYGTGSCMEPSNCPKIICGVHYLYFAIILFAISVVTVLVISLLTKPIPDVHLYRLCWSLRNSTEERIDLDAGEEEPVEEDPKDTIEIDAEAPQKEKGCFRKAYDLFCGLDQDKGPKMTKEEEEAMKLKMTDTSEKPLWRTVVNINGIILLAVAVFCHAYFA
As to the kind of experiment: Inhibition of rat SGLT1 expressed in COS7 cells assessed as reduction of [14C]-AMG uptake. It is filed as cell-based, COS-7.

In series [8] the test system is Rattus norvegicus. As to the kind of experiment: Antihyperglycemic activity in po dosed Wistar rat streptozotocin-nicotinamide-induced diabetic model assessed as reduction of plasma glucose level after 1 hr by oral mixed carbohydrate tolerance test. It counts as functional, organism-based. The gist of the method:
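Male Wistar rats (8 weeks) given nicotinamide 230 mg/kg i.p., then streptozotocin 85 mg/kg i.v. 15 min later; after 1 week, rats above 250 mg/dL plasma glucose at 1 h in a 2 g/kg glucose tolerance test were used. Overnight-fasted rats were dosed orally in 0.5% CMC, then immediately loaded with 2 g/kg starch/sucrose/lactose (6:3:1). Plasma glucose by glucose oxidase; n = 7; Dunnett's test versus vehicle.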

In series [9] the target is T3, Sodium/glucose cotransporter 2 (Rattus norvegicus, UniProt P53792).
T3 sequence (P53792 whole entry): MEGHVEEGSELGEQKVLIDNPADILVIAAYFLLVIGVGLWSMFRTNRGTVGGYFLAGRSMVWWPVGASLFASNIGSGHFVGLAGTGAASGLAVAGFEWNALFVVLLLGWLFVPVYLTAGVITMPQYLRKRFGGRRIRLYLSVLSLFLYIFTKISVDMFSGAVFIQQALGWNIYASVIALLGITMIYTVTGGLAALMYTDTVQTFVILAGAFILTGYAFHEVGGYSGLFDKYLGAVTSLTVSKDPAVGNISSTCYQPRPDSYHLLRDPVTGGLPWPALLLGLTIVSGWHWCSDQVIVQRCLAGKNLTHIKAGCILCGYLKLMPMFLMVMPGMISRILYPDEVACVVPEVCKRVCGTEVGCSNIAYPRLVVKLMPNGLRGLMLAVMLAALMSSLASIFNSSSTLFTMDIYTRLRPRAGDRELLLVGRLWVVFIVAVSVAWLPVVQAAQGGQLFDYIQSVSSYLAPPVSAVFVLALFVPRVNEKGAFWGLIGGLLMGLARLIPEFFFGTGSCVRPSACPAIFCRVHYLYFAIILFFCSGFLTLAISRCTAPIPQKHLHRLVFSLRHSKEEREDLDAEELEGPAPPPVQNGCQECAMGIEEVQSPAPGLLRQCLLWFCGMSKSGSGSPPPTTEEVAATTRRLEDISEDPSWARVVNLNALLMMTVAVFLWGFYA
Description: Inhibition of rat SGLT2 expressed in COS7 cells assessed as reduction of [14C]-AMG uptake. It is filed as cell-based, COS-7.

Series [10] can be described thus: Solubility of the compound in distilled water. It counts as physicochemical. The gist of the method: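 Solubility measured in distilled water, with filtrate concentration quantified by HPLC.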

For `Cc1ccc(Cc2c(O[C@@H]3O[C@H](CO)[C@@H](O)[C@H](O)[C@H]3O)n[nH]c2C(C)C)c(C)c1`, in series [1], the remaining at 1 h, 50 µM was determined as 67%. The IC50 in series [2] was 6.01 µM; in series [7], 0.067 µM; in series [9], 4.65 µM. In addition, the Activity was 0.8 mg in the series with Rattus norvegicus [3], “Non-toxic” with Rattus norvegicus [4], “Non-toxic” with Rattus norvegicus [6] and “Dose-dependent effect” in the series on Rattus norvegicus [8]. Besides, the remaining at 0.5 h, 50 µM in series [5] was 91%. This compound also had a solubility in [10] of 3700 µg/mL (≈ 9.1 mM).
